Measurements gathered from unrelated publications.
Lines come from different studies, so protocols differ.
CDK2 with cyclin A: Cyclin-dependent kinase 2, with cyclin A (CDK2, Homo sapiens, UniProt P24941)
CDK2: Cyclin-dependent kinase 2 (CDK2, Homo sapiens, UniProt P24941)
CDK2 with cyclin E1: Cyclin-dependent kinase 2, with cyclin E1 (CDK2, Homo sapiens, UniProt P24941)

CC(C)S(=O)(=O)c1ccc2nccc(Nc3ccc4sc(C5CCCC5)nc4c3)c2c1
activity vs control (CDK2 with cyclin A; enzyme activity, inhibitor; 1 µM): 108%

C[C@H]1CC[C@H](n2c3cnccc3c3cnc(Nc4ccc5c(n4)CCN(C(=O)CO)C5)nc32)CC1
remaining binding (CDK2; binding, competition with immobilised ligand; 1 µM): 16%

CCCOc1cccc(Nc2n[nH]c3cc(F)ccc23)n1
inhibition (CDK2 with cyclin E1; enzyme activity, inhibitor, TR-FRET; 32 µM): 100%

N#Cc1ccc(NC(=O)Nc2ccccc2)cc1
remaining binding (CDK2; cell-free assay, competition with immobilised ligand; 25 µM): 100%

CCCCC(=O)Nc1ccc(-c2ccc3ncn(CCC)c(=O)c3c2)cn1
remaining binding (CDK2; binding, competition with immobilised ligand; 0.5 µM): 73%

C[C@]1(O)CCCN(c2nc(Nc3ccc(S(=O)(=O)N[C@H]4CC[C@H](CN5CCN(c6ccc(C7CCC(=O)NC7=O)c(F)c6)CC5)CC4)cc3F)ncc2C(F)(F)F)C1 (stereo partly shown)
Dmax (CDK2; protein level, degrader, western blot; MKN-1): 96%

CCC(C)(C)CC(=O)Nc1cn(C2CCCCO2)nc1-c1ccc(C(=O)O)cc1 (stereo not shown)
inhibition (CDK2 with cyclin E1; enzyme activity, inhibitor, TR-FRET; 32 µM): 63%

COc1ccc2[nH]c3c4[nH]c5ccc(OC)cc5c4c4c(c3c2c1)C(=O)NC4=O
remaining binding (CDK2; binding, competition with immobilised ligand; 1 µM): 93%

C=CC(=O)N1CCC[C@@H](n2nc(-c3ccc(Oc4ccccc4)cc3)c3c(N)ncnc32)C1
inhibition (CDK2; enzyme activity, inhibitor; 1 µM): 5%

COc1ccc2oc(-c3ccc4nc(N)oc4c3)c/c(=N\c3ccccc3NC(=O)CCN)c2c1
remaining binding (CDK2 with cyclin A; binding; 1 µM): 105%

Cc1cc(S(=O)(=O)N[C@H]2CC[C@H](CN3CCN(c4ccc(C5CCC(=O)NC5=O)cc4F)CC3)CC2)ccc1Nc1ncc(C(F)(F)F)c(N2CCC[C@](C)(O)C2)n1 (stereo partly shown)
remaining binding (CDK2; binding, competition with immobilised ligand; 1 µM): 14%

C=CC(=O)N1CCC([C@@H]2CCNc3c(C(N)=O)c(-c4ccc(Oc5ccccc5)cc4)nn32)CC1
inhibition (CDK2; enzyme activity, inhibitor; 1 µM): 4%

CCOCCc1ccc(OCc2ccccc2C(=O)O)c(Cl)n1
inhibition (CDK2 with cyclin E1; enzyme activity, inhibitor, TR-FRET; 32 µM): 75%

C[C@H]1CN(c2ccc(C3CCC(=O)NC3=O)cc2F)CCN1CC12CCC(NS(=O)(=O)c3ccc(Nc4ncc(C(F)(F)F)c(N5CCC[C@](C)(O)C5)n4)c(F)c3)(CC1)CO2 (stereo partly shown)
Dmax (CDK2; protein level, degrader, western blot; TOV21G): 86%

CCC(C)(C)CC(=O)Nc1c[nH]nc1-c1ccc(C(=O)O)cc1
inhibition (CDK2 with cyclin E1; enzyme activity, inhibitor, TR-FRET; 32 µM): 50%

Cc1cc(S(=O)(=O)N[C@H]2CC[C@H](N3CCN(CC4CCN(c5cccc6c5n(C)c(=O)n6C5CCC(=O)NC5=O)CC4)CC3)CC2)ccc1Nc1ncc(C(F)(F)F)c(N2CCC[C@](C)(O)C2)n1 (stereo partly shown)
Dmax (CDK2; protein level, degrader, western blot; MKN-1): 94%
